# In the library only some 3.2% were active in any assay of this set; here they are far more common.
# TRPN1 ag – zebrafish TRPN1 (NompC) channel agonism; HEK293 zebrafish TRPN1-YFP, Fluo-8 calcium fluorescence; 100% = response to 87 µM carbachol; actives 0.18% (n = 220,000); activation, % at 3 µM; AID 1424;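 active = activation above its plate's cutoff, the mean activation of test wells on that plate plus 3 SD, cut at about 19% in these data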;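 note: 0% = DMSO alone and 100% = 87 µM carbachol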
#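 Control set: carbachol 87 µM as high control, DMSO as low control; system: HEK293 stable line with zebrafish TRPN1-YFP; read-out: % activation versus carbachol response; detection: intracellular calcium fluorescence with Fluo-8; doses: single test compound dose, 3 µM nominal, 0.3% DMSO; schedule: dye 1 h 37 °C plus 30 min RT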
# OX1R antag-1 – human HCRTR1 antagonism; O43613; CHO/OX1R cells, Fluo-8 calcium fluorescence, orexin A; inhibition, % at 5 µM; actives 0.43% (n = 330,000); AID 434989;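 active = inhibition above its plate's threshold, mean inhibition of all tested compounds on the plate plus 3 SD, cut at about 37% in these data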;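 note: 0% = orexin A challenge wells and 100% = SB-334867-A antagonist wells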
# Target sequence (O43613 whole entry, looked up): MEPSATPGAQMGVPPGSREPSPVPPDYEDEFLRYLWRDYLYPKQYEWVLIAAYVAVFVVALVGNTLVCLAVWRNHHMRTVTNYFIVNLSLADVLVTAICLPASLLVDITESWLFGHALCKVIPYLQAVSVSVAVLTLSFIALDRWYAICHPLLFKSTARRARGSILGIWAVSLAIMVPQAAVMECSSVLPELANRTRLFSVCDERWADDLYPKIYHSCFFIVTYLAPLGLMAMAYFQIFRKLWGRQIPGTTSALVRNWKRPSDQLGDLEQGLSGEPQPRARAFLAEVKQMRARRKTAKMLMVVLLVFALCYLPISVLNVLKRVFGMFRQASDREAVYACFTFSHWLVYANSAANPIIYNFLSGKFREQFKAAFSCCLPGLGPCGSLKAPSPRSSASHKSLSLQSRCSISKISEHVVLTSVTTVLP
# TRPML3 ag – activates the human TRPML3 channel | Q8TDD5 | HEK293 TRPML3-YFP, Fluo-8 calcium fluorescence; 100% = the carbachol control signal | activation, % at 3 µM | actives 0.29% (n = 220,000);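 active = activation above its plate's cutoff, the mean activation of the plate's test wells plus 3 SD, cut at about 12% in these data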;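 note: 0% = DMSO only wells and 100% = carbachol wells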
#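 Test system – HEK293 line with stable expression of human TRPML3-YFP channel · Control set – carbachol 87 µM final as high control (100%), DMSO as low control (0%) · Signal – Fluo-8 calcium dye fluorescence, ex 470-495, em 515-575 nm · Incubation – 1-h 37 °C dye load, 5-s basal, 120-s post-compound reads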
# OX1R antag-2 – antagonists of human orexin 1 receptor (OX1R); inhibition, % at 6.6 µM; AID 485270; actives 1.8% (n = 330,000); OX1R-expressing cells, FRET antagonist read-out; in the data active = inhibition mostly above about 38%, no sharp cut-off; inactive = mostly below about 40%;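 note: 0% = agonist challenge alone and 100% = reference antagonist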
# GPR7 antagonist – blocks human GPR7 receptor signaling | AID 1861 | P48145 | actives 1.1% (n = 290,000) | inhibition, % at 4.4 µM | GPR7-expressing cells, fluorescence antagonist assay; in the data active = inhibition above about 16%, passing the limit was not always enough;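 note: cells stimulated with the agonist NPW; 0% = agonist with vehicle and 100% = vehicle without agonist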
# Target sequence (P48145 whole entry, looked up): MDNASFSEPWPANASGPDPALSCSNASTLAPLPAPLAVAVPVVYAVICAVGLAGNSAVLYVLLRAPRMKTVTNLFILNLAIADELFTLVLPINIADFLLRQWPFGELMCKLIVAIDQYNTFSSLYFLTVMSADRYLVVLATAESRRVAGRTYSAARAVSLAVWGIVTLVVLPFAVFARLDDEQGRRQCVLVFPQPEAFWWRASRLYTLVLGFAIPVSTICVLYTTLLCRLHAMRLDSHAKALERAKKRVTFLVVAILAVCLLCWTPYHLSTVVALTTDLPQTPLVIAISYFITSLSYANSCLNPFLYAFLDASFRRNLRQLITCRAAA
# CHO parental Ca – counter-screen: ATP calcium response change in parental CHO cells; actives 0.63% (n = 330,000); parental CHO-K1, ATP-induced calcium, Fluo-8 fluorescence; inhibition, % at 5.6 µM;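 active = inhibition above that plate's mean sample inhibition plus 3 SD, cut at about 26% in these data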;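 note: 0% = ATP-challenged DMSO wells and 100% = DMSO wells without ATP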
#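 Material: parental CHO cells / Compound: single nominal dose of 5.6 µM per compound / Signal: Fluo-8 fluorescence / Replicates: singlicate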
# TRPN1 counter – counter-screen for TRPML3 agonists: agonists of zebrafish TRPN1 channel. shares compounds with TRPML3 ag. HEK293 zebrafish TRPN1-YFP, Fluo-8 calcium fluorescence; scaled: carbachol wells 100%, DMSO wells 0%. activation, % at 3 µM. actives 10% (n = 310);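 active = mean activation over replicates above a set limit taken from the earlier TRPN1 channel primary screen, cut at about 19% in these data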;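 note: 100% = carbachol and 0% = 0.3% DMSO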
# TRPML3 ag conf – human TRPML3 agonism, confirmation; shares compounds with TRPML3 ag; HEK293 TRPML3-YFP, Fluo-8 calcium fluorescence; 100% set by carbachol, 0% by DMSO; activation, % at 3 µM; actives 80% (n = 310); AID 1526;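 active = activation above a set limit derived from the earlier primary screen, cut at about 12% in these data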
# GPR7 antag cf – confirmation of human GPR7 antagonists | shares compounds with GPR7 antagonist | GPR7-expressing cells, calcium fluorescence antagonist mode | inhibition, % at 4.4 µM | actives 52% (n = 2,400) | AID 1952; in the data active = inhibition above about 24%;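 note: stimulated with the GPR7 agonist NPW; 0% = agonist plus vehicle and 100% = vehicle alone without agonist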
# MCHR1 antagonist – MCHR1 (human) antagonism in GPR7 counter-screen. shares compounds with GPR7 antagonist. MCHR1-expressing cells, fluorescence antagonist assay. inhibition, % at 4.4 µM. actives 62% (n = 2,400); in the data active = inhibition above about 22%;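 note: 0% = vehicle with agonist and 100% = vehicle without agonist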
# * = called active by the depositor; · = no result given.
SMILES,TRPN1 ag,OX1R antag-1,TRPML3 ag,OX1R antag-2,GPR7 antagonist,CHO parental Ca,TRPN1 counter,TRPML3 ag conf,others
O=C1CSC(=Nc2cccc([N+](=O)[O-])c2)N1,·,-21.7,·,9.5,0.6,8.3,·,·,
Cc1ccc(S(=O)(=O)n2nccc2-c2c(-c3ccc(Cl)cc3)noc2C)cc1,1.0,-29.8,81.8*,20.1,-9.2,-15.5,0.5,106.2*,
COc1ccc(S(=O)(=O)N2CCCCCC2)cc1Br,-1.5,·,105.8*,·,4.0,·,-1.8,70.5*,
Cc1ccc2c(CN(C)Cc3cccc(Cl)c3)cc(=O)oc2c1C,·,-11.7,·,1.0,8.0,-9.1,·,·,
CCOc1ccc(C=NNC(=O)c2ccc(-n3cnnn3)cc2)cc1,·,-11.7,·,9.7,·,3.8,·,·,
CCOc1ccc(S(=O)(=O)N2CCCCC2)c(C)c1C,-1.5,·,84.5*,·,-11.0,·,-1.7,77.4*,
Cc1cc(C)cc(OCC(=O)NNC(=O)c2cc3ccccc3o2)c1,-1.0,-4.2,-0.4,9.4,-13.6,-11.0,·,·,
Cc1ccc(C2CC(c3ccco3)n3ncnc3N2)cc1 (stereo unspecified),1.2,-8.0,0.6,9.6,-2.3,-20.0,·,·,
O=C(C1Cc2ccccc2CN1S(=O)(=O)c1ccc(F)cc1)N1CCCCC1 (stereo unspecified),1.3,-21.3,63.8*,4.9,-9.6,-7.1,4.2,126.6*,
CC(=O)N(Cc1cc2ccccc2[nH]c1=O)c1ccc(C)cc1,·,-17.1,·,15.4,-1.6,-9.4,·,·,
O=C(COC(=O)C1CCN(S(=O)(=O)c2ccccc2)CC1)NC(=O)c1ccc(OC(F)F)cc1,0.2,-1.2,0.9,-2.0,-6.4,-5.0,·,·,
Cc1csc(=NC(=O)c2ccccc2)n1Cc1ccco1,-2.2,-22.0,-1.1,7.6,5.2,-15.5,·,·,
CCN(C1CCCCC1)S(=O)(=O)c1ccc(-n2cnnn2)c(C)c1,·,-19.2,·,13.9,9.9,-1.1,·,·,
O=S(=O)(C=C(c1ccccc1)c1ccccc1)c1ccccc1,-0.3,42.9*,83.3*,41.8,-8.2,47.9*,-1.9,64.2*,
Cc1ccc(S(=O)(=O)N2CCC(=O)N(C(COCc3ccc(C(F)(F)F)cc3)C(C)C)CC2)cc1 (stereo unspecified),0.7,-35.9,54.9*,21.6,-16.3,-12.4,0.3,77.4*,
O=C1Nc2ccccc2C1=O,·,1.4,·,9.4,·,-7.4,·,·,
CCOc1ccc(N2CC(C(=O)Nc3ccccc3N3CCCC3)CC2=O)cc1 (stereo unspecified),·,-33.5,·,14.3,-1.0,-16.7,·,·,
O=C(c1ccc(-n2cncn2)c([N+](=O)[O-])c1)N1CCN(S(=O)(=O)c2ccc(Cl)cc2)CC1,·,-14.7,·,18.0,-15.0,-13.3,·,·,
O=S(=O)(Nc1ccccc1N1CCCCC1)c1ccc(F)cc1F,-3.2,-52.7,15.8*,13.7,7.3,-21.8,-3.3,10.8,
CCOc1ccc(S(=O)(=O)NC(C)(C)C)cc1-c1nc2c(C(C)(C)C)nn(C)c2c(=O)[nH]1,-0.7,-6.9,24.1*,6.2,-13.2,-6.1,1.7,147.3*,
COc1ccc(Nc2oc(COc3ccc(OC)cc3)nc2C#N)cc1,-3.0,-3.2,-0.6,39.1,12.4,3.2,·,·,
CCCCOC(=O)N/N=C/C=C/c1ccccc1,-2.3,-11.2,0.1,15.1,-7.1,-4.4,·,·,
Cc1cc(C)nc(/N=C(\N)Nc2ccc(-c3ccccc3)cc2)n1,16.3,2.0,14.6*,14.9,64.9*,24.3,21.0*,10.7,GPR7 antag cf=65.5*;MCHR1 antagonist=80.8*
COC(=O)c1cn(C(=O)/C=C/c2ccc(OC)c(OC)c2)c2ccccc12,0.4,-21.0,1.5,1.0,5.9,-4.8,·,·,
Cc1ccn(CC(=O)N2CCCC(N3CCN(c4cccc(Cl)c4)CC3)C2)n1 (stereo unspecified),·,-30.3,·,3.5,-4.8,-15.3,·,·,
SMILES,TRPN1 ag,OX1R antag-1,TRPML3 ag,OX1R antag-2,GPR7 antagonist,CHO parental Ca,TRPN1 counter,TRPML3 ag conf,others
COc1cccc(CN(CC2CCCO2)S(=O)(=O)c2ccc(S(=O)(=O)N(C)C)cc2)c1 (stereo unspecified),-0.5,-17.7,14.2*,6.8,7.6,-17.7,1.3,17.4*,
CN(C1CCCCC1)S(=O)(=O)c1cccc(C(=O)OCC(=O)NC2CCCc3ccccc32)c1 (stereo unspecified),4.0,-10.2,69.5*,10.3,-1.6,-12.5,4.3,61.2*,
CCN(C1CCCCC1)S(=O)(=O)c1ccc(OC)c(C)c1,-0.8,-16.1,25.7*,37.8,-8.7,-7.8,-2.5,86.7*,
COC(=O)c1cc(-c2ccc(S(=O)(=O)N3CCCCC3)cc2)c(C(F)(F)F)s1,-0.4,-24.8,15.8*,0.1,-1.4,-16.9,-0.7,19.4*,
CN(C)c1ncc(S(=O)(=O)c2ccccc2)c(-c2ccc(Cl)cc2Cl)n1,-0.5,-13.4,58.1*,53.1*,-7.7,4.4,-1.1,81.9*,
COc1cc(C)ccc1S(=O)(=O)N1CCCCCC1,1.0,-18.2,94.5*,4.2,2.7,-9.1,-0.1,33.8*,
Cc1onc(-c2ccccc2Cl)c1C(=O)Nc1cccc(-c2nc3ncccn3c2C)c1,5.0,-13.8,11.7*,23.9,-14.9,-19.9,8.1,12.5*,
CN(C)C(=O)C1Cc2ccccc2CN1S(=O)(=O)c1cccs1 (stereo unspecified),-1.1,-14.7,-0.1,15.6,-9.9,-1.7,·,·,
CN(CCOc1ccc(Cl)cc1)c1ccc(S(=O)(=O)N2CCCCC2)cn1,0.8,-24.4,44.6*,-9.6,-2.5,-6.3,0.0,46.7*,
COc1ccc(C)cc1S(=O)(=O)NCC(c1ccc2c(c1)OCO2)N1CCOCC1 (stereo unspecified),·,-9.3,·,10.8,·,3.7,·,·,
Cc1cc(C(=O)NCc2ccccc2Cl)c2ccccc2n1,·,-10.1,·,65.8,-3.0,-18.6,·,·,
Cc1ccc(C(=O)c2ccccc2C(=O)OCC(=O)NCC2CCCO2)cc1 (stereo unspecified),-2.6,-35.7,0.3,19.9,-7.9,-19.9,·,·,
COc1ccc(S(=O)(=O)NC2CCCCC2)c(C)c1C,-2.0,-16.1,13.6*,19.3,-8.8,-19.2,-0.8,14.8*,
